Results on 89 compounds are retold here after ChEMBL document CHEMBL1148307, “Non-peptidic small-molecule inhibitors of the single-chain hepatitis C virus NS3 protease/NS4A cofactor complex discovered by structure-based NMR screening” (J Med Chem, 2004).

Molecules are shown by their SMILES. “And” between values parts separate entries of the source, which are not always exact repeats. Identical values can stand only once. Some results are limits rather than exact numbers.

T1 sequence (A3EZJ3 whole entry): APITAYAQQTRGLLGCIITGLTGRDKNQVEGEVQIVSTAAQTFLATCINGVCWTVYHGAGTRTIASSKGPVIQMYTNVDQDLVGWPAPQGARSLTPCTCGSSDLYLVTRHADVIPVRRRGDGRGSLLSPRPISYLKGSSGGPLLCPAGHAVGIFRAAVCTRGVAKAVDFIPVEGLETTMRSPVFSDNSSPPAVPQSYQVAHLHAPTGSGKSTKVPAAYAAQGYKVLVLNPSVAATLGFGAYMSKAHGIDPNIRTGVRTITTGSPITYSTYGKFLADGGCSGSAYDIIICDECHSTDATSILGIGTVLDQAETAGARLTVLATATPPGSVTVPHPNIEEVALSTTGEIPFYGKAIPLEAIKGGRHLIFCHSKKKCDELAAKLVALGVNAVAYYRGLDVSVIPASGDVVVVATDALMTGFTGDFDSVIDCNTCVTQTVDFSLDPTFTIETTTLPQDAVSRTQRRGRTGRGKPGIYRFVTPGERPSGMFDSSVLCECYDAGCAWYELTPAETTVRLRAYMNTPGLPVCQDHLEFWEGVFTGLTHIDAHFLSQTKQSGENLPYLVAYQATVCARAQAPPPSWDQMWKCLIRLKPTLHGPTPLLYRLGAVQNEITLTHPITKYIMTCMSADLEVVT

The first assay has as its target T1, NS3 (Hepatitis C virus, UniProt A3EZJ3). Description: Dissociation constant for HCV NS3 protease substrate binding site. The arrangement: species or system Hepacivirus hominis.
Conditions: not given; call rule not given here
The method, boiled down:
(§1)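 Uniformly 15N-labeled single-chain ns4a–ns3p, 0.2 mM, in 75 mM potassium phosphate pH 6.5, 20 mM DTT, 95/5% H2O/D2O, 0.015% sodium azide. Spectra were recorded with and without compound at several compound concentrations. KD and bound shift were fitted by nonlinear least squares to a single-site binding equation, with total compound and protein concentrations known.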
As for `CC(=O)N[C@H](Cc1cc(I)c(O)c(I)c1)C(=O)O`, the Kd (in general, the concentration at which binding is half-saturated) is on record as “Active”.

Regarding `CC(C)(C)OC(=O)N[C@@H](Cc1cc(I)c(O)c(I)c1)C(=O)O`, the Kd entry is “Active”.

`O=C(c1ccc(Cl)cc1)c1cccc(Cl)c1C(=O)O`: the Kd entry is “Insoluble”.

As to `CC(C)(C)OC(=O)N[C@H](Cc1cc(I)c(O)c(I)c1)C(=O)O`, the Kd result is “Active”.

Consider `Oc1c(I)cc(CCc2ccncc2)cc1I`, for which the Kd result was “Not Active”.

Turning to `COc1ccc(C(=O)c2cc(OC)ccc2C(=O)O)cc1`, the Kd result is recorded as “Insoluble”.

Turning to `CCOC(=O)C(Cc1cc(I)c(O)c(I)c1)c1ccccc1` (configuration not stated), the Kd result is “Not Active”.

The same assay, now with this note: read-out: Kd.
As for `O=C(O)c1ccccc1C(=O)c1ccc(C(F)(F)F)cc1`, the Kd stood at 4 mM.

As to `Cn1c(C(=O)O)cc2ccccc21`, the Kd turned out to be 8.1 mM.

For the compound `O=C(O)c1cc(I)c(O)c(I)c1`, the Kd came out at 0.42 mM.

Consider `O=C(O)C(Cc1ccc(O)cc1)c1ccccc1` (configuration not stated), for which the Kd is more than 8 mM.

For `O=C(O)C(Cc1cc(I)c(O)c(I)c1)c1ccccc1` (configuration not stated) [IODOALPHIONIC ACID], the Kd was 0.11 mM.

Turning to `CC(=O)c1ccc(OCC(=O)O)cc1`, the Kd is more than 20 mM.

As for `O=C(O)c1ccccc1C(=O)c1ccc(Cl)cc1`, the Kd was approximately 0.003 mM.

In the case of `O=C(O)CCc1cc(I)c(O)c(I)c1`, the Kd is 0.09 mM.

As to `O=C(O)c1ccccc1Oc1ccc(Cl)cc1`, the Kd stood at 7 mM.

Take `COc1ccc(C(=O)C2CC2)cc1`: the Kd is more than 20 mM.

For the compound `CNC(=O)Nc1ccc(C(=O)O)cc1`, the Kd was more than 210 mM.

For `Cc1ccc(C(=O)O)c(C(=O)c2ccc(O)cc2)c1`, the Kd is more than 5 mM.

Turning to `COc1c(I)cc(CC(C(=O)O)c2ccccc2)cc1I` (configuration not stated), the Kd is more than 1.6 mM.

In the case of `O=C(O)c1cc(Br)ccc1C(=O)c1ccc(O)cc1`, the Kd was more than 0.6 mM.

On to `O=C(O)c1ccccc1C(=O)c1ccc(F)cc1`, for which the Kd was approximately 4 mM.

On to `Nc1ccc(C(=O)Nc2ccc(Cl)c(N)c2)cc1`, for which the dissociation constant (Kd) came out at 20 mM.

On to `CN(C)C(=O)c1cccc(C(=O)c2ccc(Cl)cc2)c1C(=O)O`, for which the Kd was more than 10 mM.

`COc1ccc2sc(C(=O)O)cc2c1`: the Kd came to 8 mM.

With `CCC(=O)Nc1ccc(O)cc1` [PARAPROPAMOL], the Kd is 34 mM.

Turning to `COc1ccc(NC(=O)C2(C)CC2)cc1`, the Kd is more than 60 mM.

For the compound `COC(=O)[C@H](N)Cc1cc(I)c(O)c(I)c1`, the Kd was more than 2.5 mM.

`O=C(O)c1cc2ccccc2o1`: the Kd was 6.4 mM.

Turning to `COc1ccc(NC(=O)C(C)(C)C)cc1`, the Kd is more than 0.1 mM.

`Cc1ccc(NC(=O)c2ccc(N)cc2)c(N)c1`: the Kd was more than 20 mM.

As to `O=C(O)CC(c1ccccc1)c1cc(I)c(O)c(I)c1` (configuration not stated), the Kd was 0.04 mM.

Consider `O=C(/C=N/O)Nc1ccc(C(=O)O)cc1`, for which the Kd was more than 0.25 mM.

With `O=C(O)c1ccc(O)cc1C(=O)c1ccc(O)cc1`, the Kd is more than 10 mM.

As for `COc1ccc(NC(=O)CCC(=O)O)cc1`, the Kd was more than 110 mM.

Turning to `CC(C)C(=O)Nc1ccc(O)cc1`, the Kd was 17 mM.

Turning to `COc1ccc(CC(C(=O)O)c2ccccc2)cc1` (configuration not stated), the Kd was more than 8 mM.

For the compound `O=C(O)c1cc2cc(Cl)ccc2o1`, the Kd came out at 2.2 mM.

With `COc1ccc(NC(=O)c2ccccc2C(=O)O)cc1`, the Kd came out at 22 mM.

Regarding `Nc1ccc(C(=O)c2ccc(N)cc2)cc1`, the Kd was more than 20 mM.

In the case of `COc1ccc(NC(=O)C(C)C)cc1`, the Kd stood at 70 mM.

For `O=C(O)c1cc2cccc(Cl)c2[nH]1`, the Kd is 1.4 mM.

`Cc1ccc(C(=O)c2ccccc2C(=O)O)cc1`: the equilibrium dissociation constant (Kd) was 1.6 mM.

On to `O=C(O)c1cc2ccc(Cl)cc2[nH]1`, for which the Kd was 0.4 mM.

On to `O=C(O)CCCc1ccc(C(=O)c2ccccc2C(=O)O)cc1`, for which the Kd was found to be 40 mM.

In the case of `O=C(O)c1cc2ccccc2[nH]1` [INDOLE-2-CARBOXYLIC ACID], the Kd is 12 mM.

Consider `COc1ccc2[nH]c(C(=O)O)cc2c1`, for which the Kd is 4 mM.

As to `c1ccc2c(c1)NC1SCCCN21` (configuration not stated), the Kd is approximately 0.0019 mM.

With `O=C(CCCl)Nc1ccc(O)cc1`, the Kd amounted to 55 mM.

On to `Cc1ccc2[nH]c(C(=O)O)cc2c1`, for which the Kd turned out to be 1.2 mM.

For `O=C(O)Cc1ccccc1C(=O)c1ccc(Cl)cc1`, the Kd came to 4 mM.

With `O=C(O)c1cc2cc(Cl)ccc2[nH]1` [5-CHLOROINDOLE-2-CARBOXYLIC ACID], the dissociation constant (Kd) was determined as 0.3 mM.

With `O=C(O)c1ccccc1C(=O)c1ccc(O)cc1`, the Kd stood at 1.6 mM.

`O=C(O)c1cc2c(Cl)cccc2[nH]1`: the Kd worked out at 0.8 mM.

For the compound `O=C(O)C(Cc1cc(Br)c(O)c(Br)c1)c1ccccc1` (configuration not stated), the Kd was more than 8 mM.

For `Cc1ccc(N)cc1NC(=O)c1ccc(N)cc1`, the Kd worked out at 100 mM.

Regarding `CC1(C(=O)Nc2ccc(O)c(C(F)(F)F)c2)CC1`, the Kd worked out at 0.69 mM.

Turning to `Nc1ccc(CC(C(=O)O)c2ccccc2)cc1` (configuration not stated), the Kd is more than 8 mM.

For the compound `Nc1ccc(C(=O)c2ccccc2)cc1`, the Kd was > 0.03 mM and ~0.02 mM.

In the case of `O=C(O)c1ccccc1Oc1ccc(F)cc1`, the Kd is 7 mM.

As for `O=C(O)C(Cc1cc([N+](=O)[O-])c(O)c([N+](=O)[O-])c1)c1ccccc1` (configuration not stated), the Kd is more than 8 mM.

Regarding `O=C(O)C(F)(F)C(F)(F)C(=O)O`, the Kd was approximately 0.0052 mM.

In the case of `O=C(O)c1ccccc1Cc1ccc(O)cc1`, the Kd was more than 7 mM.

With `O=C(O)COc1c(I)cc(CC(C(=O)O)c2ccccc2)cc1I` (configuration not stated), the Kd is more than 8 mM.

For the compound `COc1ccc(C(=O)c2ccccc2C(=O)O)cc1`, the Kd was determined as 1 mM.

For `O=C(O)CCCc1cc(I)c(O)c(I)c1`, the Kd stood at 0.14 mM.

`O=C(O)c1cc2cc(F)ccc2[nH]1` [5-FLUOROINDOLE-2-CARBOXYLIC ACID]: the Kd amounted to 0.0029 mM.

As to `O=C(O)c1cc2cccc(Br)c2[nH]1`, the Kd came to 1 mM.

`CC1(C(=O)Nc2ccc(O)cc2)CC1`: the Kd is 8.4 mM.

Regarding `Nc1ccc(C(=O)O)cc1` [AMINOBENZOIC ACID], the Kd is more than 40 mM.

With `O=C(O)c1cc2cc(Br)ccc2[nH]1`, the Kd was 0.2 mM.

With `CON(C)C(=O)Nc1ccc(O)c(C(F)(F)F)c1`, the Kd was 8 mM.

`O=C(O)c1cc2ccccc2s1`: the Kd was 1.7 mM.

On to `O=C(O)c1ccccc1C(=O)c1cccc(Cl)c1`, for which the Kd is more than 10 mM.

With `COC(=O)c1cccc(C(=O)c2ccc(Cl)cc2)c1C(=O)O`, the Kd is more than 10 mM.

In the case of `Nc1cc(O)nc(-c2cc(I)c(O)c(I)c2)n1`, the Kd was approximately 0.23 mM.

With `COc1ccc(C(=O)c2ccc[nH]2)cc1`, the Kd is more than 0.02 mM.

Take `CC(C)C(=O)Nc1ccc(O)c(C(F)(F)F)c1`: the Kd is 8 mM.

In the case of `O=C(O)c1ccccc1Cc1ccc(Cl)cc1`, the Kd was more than 7 mM.

Take `CC(=O)c1ccc(OCCC(=O)O)cc1`: the Kd is more than 20 mM.

As to `CN(C)C(=O)Nc1ccc(O)c(C(F)(F)F)c1`, the Kd is 12 mM.

Regarding `COc1ccc(N)cc1NC(=O)c1ccc(N)cc1`, the Kd was more than 20 mM.

As for `Nc1ccc(C(=O)c2cccnc2N)cc1`, the Kd is 70 mM.

The next assay has as its target T1, NS3. Description: Inhibition constant for HCV NS3 protease substrate binding site.
Conditions: not given
The arrangement: species or system Hepacivirus hominis.
Regarding `CC(=O)N[C@H](Cc1cc(I)c(O)c(I)c1)C(=O)O`, the Ki (commonly the equilibrium dissociation constant of an inhibitor or competing ligand from its target) stood at 0.21 mM.

Compound `O=C(O)c1cc(I)c(O)c(I)c1` returned a Ki of 0.6 mM.

Regarding `O=C(O)C(Cc1cc(I)c(O)c(I)c1)c1ccccc1` (configuration not stated) [IODOALPHIONIC ACID], the Ki amounted to 0.14 mM.

Compound `CC(C)(C)OC(=O)c1ccccc1C(=O)c1ccc(OCCCOC(=O)N[C@@H](Cc2cc(I)c(O)c(I)c2)C(=O)OC(C)(C)C)cc1` registered a Ki of 0.001 mM.

`O=C(N[C@@H](Cc1cc(I)c(O)c(I)c1)C(=O)O)OCCCOc1ccc(C(=O)c2ccccc2C(=O)O)cc1` gave a Ki of 0.0008 mM.

In turn, `O=C(O)CCc1cc(I)c(O)c(I)c1` yielded a Ki of 0.08 mM.

The compound `O=C(O)CC(c1ccccc1)c1cc(I)c(O)c(I)c1` (configuration not stated) had a Ki of 0.1 mM.

As for `CC(C)(C)OC(=O)N[C@@H](Cc1cc(I)c(O)c(I)c1)C(=O)O`, the Ki was determined as 0.31 mM.

The compound `CC(C)(C)OC(=O)N[C@H](Cc1cc(I)c(O)c(I)c1)C(=O)O` registered a Ki of 0.26 mM.

Compound `O=C(O)CCCc1cc(I)c(O)c(I)c1` registered a Ki of 0.18 mM.

As for `Cc1ccc(S(=O)(=O)NNC(=S)c2ccccc2)cc1`, the affinity, expressed as Ki, was 0.65 mM.

For another assay, the target named is T1, NS3. Description: Dissociation constant for HCV NS3 protease substrate binding site; protein precipitation at 1:2 compound [100 uM]/protein ratio.
Conditions: not given
The arrangement: species or system Hepacivirus hominis. The gist of the method: as §1
For the compound `CC(C)c1ccc(C(Cc2cc(I)c(O)c(I)c2)C(=O)O)cc1` (configuration not stated), the Kd result is “No Delta CS”.

As for `O=C(O)C(Cc1cc(I)c(O)c(I)c1)c1ccc2ccccc2c1` (configuration not stated), the Kd entry was “No Delta CS”.

For `O=C(O)C(Cc1cc(I)c(O)c(I)c1)c1ccc(-c2ccccc2)cc1` (configuration not stated), the Kd result is given as “No Delta CS”.
